Measured values from different studies.
Protocols differ between the studies behind these lines.
Target: Ephrin type-A receptor 6 (EPHA6, Homo sapiens, UniProt Q9UF33)
Sequence (Q9UF33 23-1036, as in one of the studies): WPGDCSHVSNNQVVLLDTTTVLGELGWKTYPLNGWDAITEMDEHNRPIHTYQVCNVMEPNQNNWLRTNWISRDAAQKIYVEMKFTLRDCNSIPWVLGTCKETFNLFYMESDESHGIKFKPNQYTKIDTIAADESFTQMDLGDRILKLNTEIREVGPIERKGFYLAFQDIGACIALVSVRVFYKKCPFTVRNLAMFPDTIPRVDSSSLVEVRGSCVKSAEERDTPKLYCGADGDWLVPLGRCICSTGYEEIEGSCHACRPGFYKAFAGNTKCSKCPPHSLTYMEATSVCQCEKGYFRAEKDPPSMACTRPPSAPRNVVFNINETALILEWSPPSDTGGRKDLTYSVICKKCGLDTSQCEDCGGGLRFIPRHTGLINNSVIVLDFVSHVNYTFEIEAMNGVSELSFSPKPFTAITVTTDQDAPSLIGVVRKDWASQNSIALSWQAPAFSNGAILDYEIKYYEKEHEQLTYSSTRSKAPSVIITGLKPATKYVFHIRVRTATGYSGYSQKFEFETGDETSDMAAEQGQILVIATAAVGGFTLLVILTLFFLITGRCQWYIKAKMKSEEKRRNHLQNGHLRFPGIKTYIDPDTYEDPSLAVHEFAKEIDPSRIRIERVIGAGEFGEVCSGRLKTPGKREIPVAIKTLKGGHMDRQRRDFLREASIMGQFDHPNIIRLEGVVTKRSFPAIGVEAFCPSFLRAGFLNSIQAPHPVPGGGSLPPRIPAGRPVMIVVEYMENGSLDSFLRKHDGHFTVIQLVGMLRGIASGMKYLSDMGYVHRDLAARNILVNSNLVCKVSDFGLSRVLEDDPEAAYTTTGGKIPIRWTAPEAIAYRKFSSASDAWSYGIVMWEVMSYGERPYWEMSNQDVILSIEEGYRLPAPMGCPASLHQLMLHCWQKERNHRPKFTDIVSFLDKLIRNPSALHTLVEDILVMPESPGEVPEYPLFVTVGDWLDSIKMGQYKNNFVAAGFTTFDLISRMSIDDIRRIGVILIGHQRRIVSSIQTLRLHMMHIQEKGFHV

| SMILES | effect on | method | concentration | remaining binding |
| --- | --- | --- | --- | --- |
| FC(F)(F)Oc1cccc(-c2cnc3ccc(-c4ccncc4)nn23)c1 | cell-free assay | competition with immobilised ligand | 5 µM | 93% |
| CNCc1ccccc1-c1csc([C@H](C)Nc2nc(C)nc3cc(OC)c(OC)cc23)c1 | cell-free assay | competition with immobilised ligand | 1 µM | 100% |
| Cc1cnn2ncc(-c3ccnc(N(C)C)n3)c2c1 | binding | – | 1 µM | 100% |
| CCS(=O)(=O)c1cc2cc(C[C@@](O)(CC(C)(C)c3ccc(F)cc3C(N)=O)C(F)(F)F)[nH]c2cn1 | cell-free assay | competition with immobilised ligand | 1 µM | 100% |
| C[C@@H](c1ccc(-n2cnc3c(N)ncnc32)cc1)N1CCc2nn(C)c(Cc3ccccc3)c2C1=O | binding | competition with immobilised ligand | 0.1 µM | 100% |
| c1cncc(-c2cccc(Nc3nccc(NC4CCCCC4)n3)c2)c1 | binding | competition with immobilised ligand | 10 µM | 96% |
| O=C(c1ccc(Nc2nccc(-c3cc4ccccc4s3)n2)cc1)N1CCC(N2CCCC2)CC1 | binding | competition with immobilised ligand | 1 µM | 99% |
| COc1cnc(Nc2cccc(S(N)(=O)=O)c2)nc1N1CCN(c2ccccc2)CC1 | binding | competition with immobilised ligand | 1 µM | 100% |
| N[C@H]1CCN(c2nccc(-c3cnn4ncccc34)n2)C1 | binding | – | 1 µM | 100% |
| Nc1ncc2c(n1)-c1c([nH]c3ccc(C#CC4CC4)cc13)CCCC2 | binding | competition with immobilised ligand | 1 µM | 100% |
| O=C(N[C@H]1CCCCC/C=C\C2C[C@@]2(C(=O)O)NC(=O)[C@@H]2C[C@@H](Oc3ccncc3)CN2C1=O)OC1CCCC1 (stereo partly drawn) | cell-free assay | competition with immobilised ligand | 1 µM | 100% |
| COc1ccnn2ncc(-c3ccnc(N(C)C)n3)c12 | binding | – | 1 µM | 67% |
| O=C(c1ccc(Nc2ncc(Cl)c(-c3cc4ccccc4s3)n2)cc1)N1CCC(N2CCCC2)CC1 | binding | competition with immobilised ligand | 1 µM | 69% |
| O=C(Nc1cccnn1)N1CCC(=Cc2cccc(Oc3ccc(C(F)(F)F)cn3)c2)CC1 | cell-free assay | competition with immobilised ligand | 1 µM | 78% |
| CN(C)c1ncc(F)c(-c2cnn3ncccc23)n1 | binding | – | 1 µM | 82% |
| Cc1cnc(Nc2ccc(C(=O)N3CCC(N4CCCC4)CC3)cc2)nc1-c1cc2ccccc2s1 | binding | competition with immobilised ligand | 1 µM | 65% |
| C[C@H]1CCN(c2nccc(-c3cnn4ncccc34)n2)C1 | binding | – | 1 µM | 100% |
| Cn1nc(C(=O)NCc2ccc(C(=O)O)cc2)cc1-c1ccc2[nH]ccc2c1 | cell-free assay | competition with immobilised ligand | 0.1 µM | 100% |
| O=C(NCC1CCOCC1)c1n[nH]cc1NC(=O)c1c(F)cccc1F | binding | competition with immobilised ligand | 1 µM | 100% |
| CNC(=O)Nc1ccc2c(c1)[C@@]1(CC2)OC(=O)N(CC(=O)N(Cc2ccc(F)cc2)[C@@H](C)C(F)(F)F)C1=O | cell-free assay | competition with immobilised ligand | 1 µM | 91% |
| CC1CCCN1c1nccc(-c2cnn3ncccc23)n1 (stereo not drawn) | binding | – | 1 µM | 94% |
